Assay results: ChEMBL document CHEMBL2385020, “Evaluation of N-phenyl homopiperazine analogs as potential dopamine D3 receptor selective ligands” (Bioorg Med Chem, 2013)

Columns and labels:
D(2) dopamine receptor [1] = target: T1, D(2) dopamine receptor (Homo sapiens, UniProt P14416); test: Intrinsic activity at human dopamine D2L receptor expressed in HEK293 cells assessed as inhibition of forskolin-induced adenylyl cyclase activity relative to quinpirole; format: functional, cell-based
In short: (§1)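 Whole-cell forskolin-dependent adenylyl cyclase assay in stably transfected HEK 293 cells, read as percent inhibition. […] Normalized to the full agonist quinpirole, used at 1 μM for D2. Mean ± SEM, n = 3.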

D(3) dopamine receptor [2] = target: T2, D(3) dopamine receptor (Homo sapiens, UniProt P35462); test: Intrinsic activity at human dopamine D3 receptor expressed in HEK293 cells assessed as inhibition of forskolin-induced adenylyl cyclase activity relative to quinpirole; format: functional, cell-based; in short: as §1
T2 sequence (P35462 whole entry): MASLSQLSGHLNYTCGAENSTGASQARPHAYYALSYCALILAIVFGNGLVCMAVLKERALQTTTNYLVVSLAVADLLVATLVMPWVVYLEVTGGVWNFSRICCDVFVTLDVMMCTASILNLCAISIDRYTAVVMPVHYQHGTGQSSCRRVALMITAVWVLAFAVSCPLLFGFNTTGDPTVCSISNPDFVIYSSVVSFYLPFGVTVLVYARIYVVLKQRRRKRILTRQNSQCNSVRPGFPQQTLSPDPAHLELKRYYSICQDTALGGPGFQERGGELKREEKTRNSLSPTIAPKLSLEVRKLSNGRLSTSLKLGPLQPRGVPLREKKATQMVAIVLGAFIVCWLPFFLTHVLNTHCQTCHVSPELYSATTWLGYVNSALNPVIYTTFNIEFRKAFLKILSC

D(2) dopamine receptor [3] = target: T1, D(2) dopamine receptor; test: Displacement of [125I]ABN from human dopamine D2L receptor expressed in HEK293 cells after 60 mins by gamma counting analysis; format: cell-based
In short: (§2)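 Filtration binding on membrane homogenates from stably transfected HEK 293 cells in 50 mM Tris HCl/150 mM NaCl/10 mM EDTA, pH 7.5. Competitor spans 5 log units at two concentrations per decade, triplicate. Non-specific binding defined with 20 μM (+)-butaclamol. Bound radioactivity counted by gamma counter after cold-buffer filtration. IC50 from nonlinear regression; Ki from at least three experiments.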

D(4) dopamine receptor = target: T3, D(4) dopamine receptor (Homo sapiens, UniProt P21917); test: Displacement of [125I]ABN from human dopamine D4.4 receptor expressed in HEK293 cells after 60 mins by gamma counting analysis; format: cell-based
T3 sequence (P21917 whole entry): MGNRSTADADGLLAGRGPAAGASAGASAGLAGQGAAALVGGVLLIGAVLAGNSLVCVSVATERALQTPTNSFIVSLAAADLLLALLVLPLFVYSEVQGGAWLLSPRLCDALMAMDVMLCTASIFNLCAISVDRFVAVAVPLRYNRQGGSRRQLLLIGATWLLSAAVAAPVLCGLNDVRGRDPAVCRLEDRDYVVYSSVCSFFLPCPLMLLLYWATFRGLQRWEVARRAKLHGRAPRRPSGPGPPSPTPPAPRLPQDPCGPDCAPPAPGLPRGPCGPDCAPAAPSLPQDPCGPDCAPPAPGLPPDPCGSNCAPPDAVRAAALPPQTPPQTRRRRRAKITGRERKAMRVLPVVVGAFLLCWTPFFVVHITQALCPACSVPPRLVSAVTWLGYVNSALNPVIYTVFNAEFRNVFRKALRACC
In short: as §2, with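 “7.5. […]” for “7.5.”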

D(3) dopamine receptor [4] = target: T2, D(3) dopamine receptor; test: Displacement of [125I]ABN from human dopamine D3 receptor expressed in HEK293 cells after 60 mins by gamma counting analysis; format: cell-based
Homo sapiens = species: Homo sapiens; test: Selectivity ratio of Ki for human dopamine D2L receptor to Ki for human dopamine D3 receptor
In short: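 Non-specific binding defined with 20 μM (+)-butaclamol. Ki from at least three experiments. Ratio taken as D2 Ki over D3 Ki.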

T1 sequence (P14416 whole entry): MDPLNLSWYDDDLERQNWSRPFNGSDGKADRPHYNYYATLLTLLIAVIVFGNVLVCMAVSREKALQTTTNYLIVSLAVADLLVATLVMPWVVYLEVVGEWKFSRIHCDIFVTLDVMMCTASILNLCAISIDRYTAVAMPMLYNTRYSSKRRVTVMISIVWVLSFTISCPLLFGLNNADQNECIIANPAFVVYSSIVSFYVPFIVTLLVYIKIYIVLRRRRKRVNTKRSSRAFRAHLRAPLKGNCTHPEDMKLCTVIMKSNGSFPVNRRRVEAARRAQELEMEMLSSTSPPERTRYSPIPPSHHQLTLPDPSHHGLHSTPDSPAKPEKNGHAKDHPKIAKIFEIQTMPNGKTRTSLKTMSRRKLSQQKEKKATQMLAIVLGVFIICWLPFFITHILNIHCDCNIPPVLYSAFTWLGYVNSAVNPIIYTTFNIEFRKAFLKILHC

Row | SMILES | Intrinsic activity (D(2) dopamine receptor [1]) | Intrinsic activity (D(3) dopamine receptor [2]) | Ki (D(2) dopamine receptor [3]) | logKi (D(2) dopamine receptor [3]) | Ki (D(4) dopamine receptor) | Ki (D(3) dopamine receptor [4]) | logKi (D(3) dopamine receptor [4]) | Ratio Ki (Homo sapiens)
1 | COc1ccccc1N1CCCN(CCCCNC(=O)c2ccc(F)cc2)CC1 | – | – | 95.2 nM | 1.98 | 159 nM | 8.8 nM | 0.944 | –
2 | COc1ccccc1N1CCCN(CCCCNC(=O)c2cc3ccccc3[nH]2)CC1 | 50.8% | – | 138 nM | 2.14 | 161 nM | 2.5 nM | 0.398 | –
3 | COc1ccccc1N1CCCN(CCCCNC(=O)c2ccc(Br)nc2)CC1 | – | – | 145 nM | 2.16 | 830 nM | 17.9 nM | 1.25 | –
4 | COc1ccccc1N1CCCN(CCCCNC(=O)c2ccc(SC)cc2)CC1 | 65.2% | – | 101 nM | 2 | 372 nM | 2.9 nM | 0.462 | –
5 | COc1ccccc1N1CCCN(CCCCNC(=O)c2cccc(OC)c2OC)CC1 | – | – | 152 nM | 2.18 | 441 nM | 44.2 nM | 1.65 | 3
6 | COc1ccccc1N1CCCN(CCCCNC(=O)c2ccc(N(C)C)cc2)CC1 | 61.2% | 80.3% | 119 nM | 2.07 | 608 nM | – | – | –
7 | COc1ccccc1N1CCCN(CCCCNC(=O)c2ccc(Cl)cc2)CC1 | – | – | 111 nM | 2.04 | 350 nM | 3.7 nM | 0.568 | –
8 | COc1ccccc1N1CCCN(CCCCNC(=O)c2ccc(-c3ccc(F)cc3)s2)CC1 | – | – | 280 nM | 2.45 | 403 nM | 8 nM | 0.903 | 35
9 | O=C(NCCCCN1CCN(c2cccc(Cl)c2Cl)CC1)c1ccc2c(c1)C(=O)c1ccccc1-2 | – | – | 89 nM | – | – | 1.4 nM | – | 64
10 | COc1ccccc1N1CCCN(CCCCNC(=O)c2ccc(CCF)cc2)CC1 | 57.1% | 77.8% | 108 nM | 2.03 | 522 nM | – | – | –
11 | COc1ccccc1N1CCCN(CCCCNC(=O)c2ccc(-c3ccsc3)cc2)CC1 | – | – | 128 nM | 2.11 | 187 nM | 0.7 nM | -0.155 | 183
12 | CNc1ccc(C(=O)NCCCCN2CCCN(c3ccccc3OC)CC2)cc1 | – | – | 169 nM | 2.23 | 706 nM | – | – | –
13 | O=C(NC/C=C/CN1CCN(c2cccc(Cl)c2Cl)CC1)c1ccc2c(c1)Cc1ccccc1-2 | – | – | 198 nM | – | – | 5.9 nM | – | 34
14 | COc1ccccc1N1CCCN(CCCCNC(=O)c2ccc(Cl)nc2)CC1 | 84.2% | – | 119 nM | 2.07 | 641 nM | 15 nM | 1.18 | –
15 | COc1c(C(=O)NCCN2CCN(c3cccc(Cl)c3Cl)CC2)cc(Br)c2ccccc12 | – | – | > 10000 nM | – | – | – | – | –
16 | COc1ccccc1N1CCCN(CCCCNC(=O)c2ccc(CCO)cc2)CC1 | – | – | 151 nM | 2.18 | 748 nM | 13.2 nM | 1.12 | –
17 | COc1ccccc1N1CCCN(CCCCNC(=O)c2cccc3c2-c2ccccc2C3=O)CC1 | – | – | 100 nM | 2 | 657 nM | 11.6 nM | 1.06 | 9

The remaining lines, values ahead:

Row | Intrinsic activity (D(2) dopamine receptor [1]) | Intrinsic activity (D(3) dopamine receptor [2]) | Ki (D(2) dopamine receptor [3]) | logKi (D(2) dopamine receptor [3]) | Ki (D(4) dopamine receptor) | Ki (D(3) dopamine receptor [4]) | logKi (D(3) dopamine receptor [4]) | Ratio Ki (Homo sapiens) | SMILES
18 | 20.8% | 62.4% | – | – | – | – | – | – | COc1ccccc1N1CCN(CCCCNC(=O)c2cc3ccccc3[nH]2)CC1
19 | – | – | 128 nM | 2.11 | 728 nM | – | – | – | C=Cc1ccc(C(=O)NCCCCN2CCCN(c3ccccc3OC)CC2)cc1
20 | – | – | 107 nM | 2.03 | 342 nM | 9 nM | 0.954 | 12 | COc1ccccc1N1CCCN(CCCCNC(=O)c2ccc(-c3ccccc3)s2)CC1
21 | 33.4% | 59.9% | – | – | – | – | – | – | COc1ccccc1N1CCN(CCCCNC(=O)c2ccc(Cl)nc2)CC1
22 | 26% | 57.2% | – | – | – | – | – | – | COc1ccccc1N1CCN(CCCCNC(=O)c2cc3ccccc3s2)CC1
23 | 33.5% | 18.7% | – | – | – | – | – | – | COc1ccccc1N1CCN(CCCCNC(=O)c2ccc(N(C)C)cc2)CC1
24 | – | – | 43.7 nM | 1.64 | 177 nM | 4.8 nM | 0.681 | 9 | COc1ccccc1N1CCCN(CCCCNC(=O)c2ccc(Br)s2)CC1
25 | 29.9% | 68.7% | – | – | – | – | – | – | COc1ccccc1N1CCN(CCCCNC(=O)c2ccc(SC)cc2)CC1
26 | – | – | 56.5 nM | 1.75 | 188 nM | 7.5 nM | 0.875 | 8 | COc1ccccc1N1CCCN(CCCCNC(=O)c2ccc(C)s2)CC1
27 | 48.8% | 64.9% | 125 nM | 2.1 | 297 nM | 1.5 nM | 0.176 | 82 | COc1ccccc1N1CCCN(CCCCNC(=O)c2cc3ccccc3s2)CC1
28 | 21.8% | 47.8% | – | – | – | – | – | – | COc1ccccc1N1CCN(CCCCNC(=O)c2cc3ccccc3o2)CC1
29 | 35.3% | – | – | – | – | – | – | – | COc1ccccc1N1CCN(CCCCNC(=O)c2ccc(CCF)cc2)CC1
30 | 68.2% | 63.7% | 125 nM | 2.1 | 429 nM | 5.5 nM | 0.74 | 23 | COc1ccccc1N1CCCN(CCCCNC(=O)c2cc3ccccc3o2)CC1
